Experimental data from different studies.
Protocols differ between the studies behind these lines.
Target: Serine/threonine-protein kinase N1 (PKN1, Homo sapiens, UniProt Q16512)

FC(F)(F)Oc1cccc(-c2cnc3ccc(-c4ccncc4)nn23)c1  remaining binding (cell-free assay; competition with immobilised ligand; 5 µM): 67%
c1cnn2ncc(-c3ccnc(N4CCC45COC5)n3)c2c1  remaining binding (binding; 1 µM): 87%
c1cncc(-c2cccc(Nc3nccc(NC4CCCCC4)n3)c2)c1  remaining binding (binding; competition with immobilised ligand; 10 µM): 64%
CNC(=O)[C@@H]1CC[C@@H](n2c(-c3ccc4cnccc4c3)nc3ccc(C(=O)NCc4cccc(C(N)=O)c4)cc32)C1  remaining binding (binding; competition with immobilised ligand; 1 µM): 92%
Cc1cc(C)c(-n2ccn3nc(-c4cccnc4)cc23)cc1NC(=O)c1cc(C#N)cc(S(F)(F)(F)(F)F)c1  remaining binding (cell-free assay; competition with immobilised ligand; 0.1 µM): 96.7%
CN(C)c1ncc(F)c(-c2cnn3ncccc23)n1  remaining binding (binding; 1 µM): 100%
CN(C)c1ncnc(-c2ccc3nc(Nc4cc(CN5CCN(C(=O)CC(F)(F)F)CC5)ccn4)[nH]c3c2)c1Cl  remaining binding (cell-free assay; competition with immobilised ligand; 1 µM): 100%
O=C(c1ccc(Nc2ncc(Cl)c(-c3ccc(Cl)s3)n2)cc1)N1CCC(N2CCCC2)CC1  remaining binding (binding; competition with immobilised ligand; 1 µM): 25%
F[C@@H]1CCN(c2nccc(-c3cnn4ncccc34)n2)C1  remaining binding (binding; 1 µM): 100%
O=C(NS(=O)(=O)c1ccc(NCC2CCOCC2)c([N+](=O)[O-])c1)c1ccc(N2CCN(Cc3ccc(C(F)(F)F)cc3-c3ccc(Cl)cc3)CC2)cc1Oc1cnc2[nH]ccc2c1  remaining binding (cell-free assay; competition with immobilised ligand; 1 µM): 100%
O=C(NCCCN1CCOCC1)c1ccc(Nc2nccc(-c3cc4ccccc4s3)n2)cc1  remaining binding (binding; competition with immobilised ligand; 1 µM): 37%
COc1ccc2c(c1)O[C@@H](c1ccc(OC)c(OC)c1)C[C@H]2NC(=O)C1(c2ccc3c(c2)OC(F)(F)O3)CC1  remaining binding (cell-free assay; competition with immobilised ligand; 1 µM): 96%
COc1cnc(Nc2cccc(S(N)(=O)=O)c2)nc1N1CCN(c2ccccc2)C(=O)C1  remaining binding (binding; competition with immobilised ligand; 1 µM): 98%
O=C(NCC1CCOCC1)c1n[nH]cc1NC(=O)c1c(F)cccc1F  remaining binding (binding; competition with immobilised ligand; 1 µM): 100%
CCN1CCN(Cc2ccc(C(=O)Nc3ccc(C)c(Oc4ccc5c(c4)CC(=O)N5)c3)cc2C(F)(F)F)CC1  remaining binding (binding; competition with immobilised ligand; 1 µM): 100%
O=C(c1ccc(Nc2ncc(Cl)c(-c3cc4ccccc4s3)n2)cc1)N1CCC(N2CCCC2)CC1  remaining binding (binding; competition with immobilised ligand; 1 µM): 3.4%
O=C(Nc1cnc(Oc2ccc(F)cc2)nc1)N1CCc2ncccc2[C@@H]1c1ccc(F)cc1  remaining binding (cell-free assay; competition with immobilised ligand; 1 µM): 95%
CN(C)c1nccc(-c2cnc3ncccn23)n1  remaining binding (binding; 1 µM): 100%
C[C@H](c1ccc(F)cc1)N(Cc1cccc(C(=O)O)c1)C(=O)c1cnc2ccccc2c1  remaining binding (cell-free assay; competition with immobilised ligand; 1 µM): 100%
N[C@H]1CCN(c2nccc(-c3cnn4ncccc34)n2)C1  remaining binding (binding; 1 µM): 86%
CCc1ccccc1C(=O)Nc1n[nH]c2c(C)c(F)c(C3C(C#N)=C(C)N(C)C(C)=C3C#N)cc12  remaining binding (cell-free assay; competition with immobilised ligand; 1 µM): 100%
CN(CCCC(F)(F)F)c1nccc(-c2cnn3ncccc23)n1  remaining binding (binding; 1 µM): 100%
